Measured values taken from ChEMBL document CHEMBL1142668, “Synthesis and biological evaluation of neutral and zwitterionic 3-carboranyl thymidine analogues for boron neutron capture therapy” (J Med Chem, 2005).

System: L929
Assay: Mean phosphorylation rate of 10 uM compound by recombinant human thymidine kinase 1 (cytosolic) expressing wild type L929 tumor cells
Assay type: functional, Mus musculus
Conditions: not given
Procedure, shortened: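 Purified recombinant human TK1 (50 ng) with 10 µM substrate, final DMSO 1%, 100 µM ATP spiked with 0.03 µM [γ-32P]-ATP, in 50 mM Tris-HCl pH 7.6, 5 mM MgCl2, 125 mM KCl, 10 mM DTT, 0.5 mg/mL BSA. Run at 37 °C for 20 min, then 95 °C for 2 min. Products separated by PEI-cellulose TLC and read by phosphorimager. Rate expressed relative to thymidine, using one enzyme batch.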

Molecule | Phosphorylation rate [%]
C#CCn1c(=O)c(C)cn([C@H]2CC(O)[C@@H](CO)O2)c1=O (single isomer, unassigned) | 102
Cc1cn([C@H]2C[C@H](O)[C@@H](CO)O2)c(=O)[nH]c1=O [DOXRIBTIMINE] | 100
Cc1cn([C@H]2C[C@H](N=[N+]=[N-])[C@@H](CO)O2)c(=O)[nH]c1=O [ZIDOVUDINE] | 52

Same assay, conditions: Mus musculus

Molecule | Phosphorylation rate [%]
3-[2-(7-Amino-closo-m-carboran-1-yl)-ethan-1-yl]thymidine | 71.9
3-[2-(7-Amino-closo-m-carboran-1-yl)ethoxyethyl]thymidine | 48.4
3-[2-(7-Ammonium-nido-m-carboran-1-yl)ethan-1-yl]-thymidine | 89.4
3-[2-(7-Ammonium-nido-m-carboran-1-yl)ethoxyethyl]-thymidine | 75.1
3-[3-(7-Amino-closo-m-carboran-1-yl)propan-1-yl]thymidine | 58.2
3-[3-(7-Ammonium-nido-m-carboran-1-yl)propan-1-yl]-thymidine | 64.6
3-[4-(7-Amino-closo-m-carboran-1-yl)butan-1-yl]thymidine | 58
3-[4-(7-Ammonium-nido-m-carboran-1-yl)butan-1-yl]-thymidine | 63.8
3-[5-(7-Amino-closo-m-carboran-1-yl)hexan-1-yl]thymidine | 14.2
3-[5-(7-Amino-closo-m-carboran-1-yl)pentan-1-yl]thymidine | 45.1
3-[5-(7-Ammonium-nido-m-carboran-1-yl)pentan-1-yl]thymidine | 50.7
3-[6-(7-Ammonium-nido-m-carboran-1-yl)hexan-1-yl]-thymidine | 45.4
3-[(closo-o-Caboran-1-yl)methyl]thymidine | 9.6
N5-20H | 41

System: not listed separately
Assay: Mean retention time in reversed phase HPLC (RP-18)
Assay type: ADME
Conditions: not given

Retention time [min] | Molecule
11.79 | C#CCn1c(=O)c(C)cn([C@H]2CC(O)[C@@H](CO)O2)c1=O (single isomer, unassigned)
12.22 | Cc1cn([C@H]2C[C@H](N=[N+]=[N-])[C@@H](CO)O2)c(=O)[nH]c1=O [ZIDOVUDINE]

Molecule | Retention time [min]
Cc1cn([C@H]2C[C@H](O)[C@@H](CO)O2)c(=O)[nH]c1=O [DOXRIBTIMINE] | 8.72
